Compound activity: PubChem BioAssay, several laboratories
Rows were chosen to be rich in hits. Some 0.9% of all compounds tested hit in one or more screens of this group.
PolyA inh: polyadenylation inhibitors in yeast reporter cells, primary screen, luminescence, S. cerevisiae | AID 1875, 2009 | S. cerevisiae SKY197-pL101 polyadenylation reporter, beta-gal luminescence; efflux-impaired pdr1/pdr3 knockout yeast; score 100 = 6 SD above DMSO | 300,000 compounds, 0.02% hits | activity score, % at 12 µM;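 active = lowest replicate activity score at least 50, where 100 means six control SD above control mean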;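 note: yeast exposed to compound for 9 h at 30 °C; higher score means more reporter readthrough which indicates perturbed polyadenylation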
SKN-1 block: suppressors of acrylamide-induced Pgst-4::GFP reporter in worms, primary screen, SKN-1 inhibitor project, whole organism, uHTS, GFP/RFP fluorescence ratio, strain VP596; 360,000 compounds, 0.49% hits; inhibition, % at 21.8 µM; C. elegans VP596 Pgst-4::GFP/RFP ratio, 24 h;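 active = interference check ratio from 0.5 to 1.5 plus GFP to RFP signal ratio inhibition reaching or exceeding a fixed threshold, cut at about 30% in these data, passing the limit was not always enough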
DAGLB inh: DAGLB lipase inhibitors, primary screen, biochemical, fluorescence, HTS | AID 504411, 2011 | HEK293T DAGLB membrane lysate, EnzChek fluorogenic substrate | inhibition, % at 5.17 µM | Diacylglycerol lipase-beta (Homo sapiens), Q8NCG7 | 340,000 compounds, 0.059% hits; in the data active = inhibition above about 34%;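 note: 0% = enzyme with vehicle and 100% = wells lacking enzyme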
Target sequence (Q8NCG7 whole entry, looked up): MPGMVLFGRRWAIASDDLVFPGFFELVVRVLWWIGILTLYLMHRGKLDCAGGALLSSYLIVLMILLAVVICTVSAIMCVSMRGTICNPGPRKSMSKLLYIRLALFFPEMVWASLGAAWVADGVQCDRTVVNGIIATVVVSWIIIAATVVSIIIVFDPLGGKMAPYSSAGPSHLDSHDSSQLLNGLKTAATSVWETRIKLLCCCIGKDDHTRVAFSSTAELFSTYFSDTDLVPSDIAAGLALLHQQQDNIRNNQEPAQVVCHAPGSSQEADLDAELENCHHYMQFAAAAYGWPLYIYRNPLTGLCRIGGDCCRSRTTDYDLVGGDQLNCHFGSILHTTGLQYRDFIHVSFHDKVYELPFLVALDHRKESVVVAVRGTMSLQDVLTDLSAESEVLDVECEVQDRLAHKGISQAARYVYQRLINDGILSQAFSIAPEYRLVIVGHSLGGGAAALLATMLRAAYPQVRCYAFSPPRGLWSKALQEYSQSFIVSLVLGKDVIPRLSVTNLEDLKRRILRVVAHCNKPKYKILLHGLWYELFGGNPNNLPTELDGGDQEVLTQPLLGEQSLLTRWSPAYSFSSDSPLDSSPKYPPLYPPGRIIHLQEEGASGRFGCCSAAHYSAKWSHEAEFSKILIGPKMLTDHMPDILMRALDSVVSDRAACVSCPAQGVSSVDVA
DDE Tn7 FP inh: inhibitors of Tn7 peptide binding to fibrin DD(E), primary screen, biochemical, fluorescence polarization, human fibrin, Tn7 probe; AID 720508, 2013; FP displacement of FITC-Tn7 peptide from fibrin DD(E); 0% = median of compound wells per plate; 370,000 compounds, 0.13% hits; inhibition, % at 8.3 µM; Fibrinogen beta chain (Homo sapiens), P02675;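 active = inhibition above the mean of compounds falling within the control limits plus 3 SD of them, cut at about 14% in these data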;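 note: 0% = plate median of compound wells and 100% = 10 µM Aha-Tn7 peptide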
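Assay system: Human clot-derived fibrin DD(E) complex | Buffer or medium: Tris/NaCl/CaCl2 buffer, pH 7.8 | Repeats: One replicate per compound | Benchmarks: Aha-Tn7 high control | Measure: % inhibition scaled between sample-field median and high-control FP | Schedule: 10 min plus 3 h, room temperature | Signal: Fluorescence polarization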
Tn6 DDE FP: inhibitors of Tn6 peptide binding to fibrin DD(E), primary screen, biochemical, fluorescence polarization, human fibrin, Tn6 probe; Fibrinogen beta chain (Homo sapiens), P02675; 370,000 compounds, 0.21% hits; inhibition, % at 8.3 µM; Fibrin DD(E) TRITC-Tn6 fluorescence polarization displacement;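 active = inhibition above a per-campaign cutoff: mean of compounds within control limits plus 3 SD, cut at about 15% in these data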;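 note: 0% = median of all compound wells on the plate and 100% = blocking peptide control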
MT1-MMP act inh: blockers of MT1-MMP proenzyme processing, primary screen, HT1080 RFP-PRO-GFP cells, GFP/RFP fluorescence. Matrix metalloproteinase-14 (Homo sapiens), P50281. GFP/RFP ratio fluorescence, overnight; percent of plate control window, DMSO zero. GFP/RFP ratio change, % at 20 µM. 360,000 compounds, 0.061% hits;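 active = GFP/RFP ratio change of at least 30% with cell ATP level not reduced by more than half and red fluorescence within 50% of control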
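Assay system: HT1080 RFP-PRO-GFP cells. Benchmarks: DMSO vehicle wells and RFP-L50D-GFP reporter cell wells. Times: overnight cell settling, then overnight compound exposure, 37 °C, 5% CO2. Compound: 20 µM single dose, 1% DMSO. Read-out basis: GFP/RFP fluorescence ratio.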
DDE Tn7 confirm: inhibitors of Tn7 peptide binding to fibrin DD(E), confirmation, biochemical, fluorescence polarization, human fibrin, Tn7 probe; shares compounds with DDE Tn7 FP inh; FP displacement of TRITC-Tn7 peptide from DD(E); 0% set at plate's compound-well median; inhibition, % at 8.3 µM; 460 compounds, 5% hits; AID 720628, 2013;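 active = inhibition above the campaign cutoff, the mean of compounds within control limits plus 3 SD, cut at about 14% in these data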;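 note: 100% = median FP of high control wells holding Aha-Tn7 inhibitor peptide; displacers lower polarization since freed probe rises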
DDE Tn7 FP ctr: counter-screen hit for Tn7 peptide-fibrin DD(E) binding disruption; shares compounds with DDE Tn7 FP inh; TRITC-Tn7 probe displacement, fluorescence polarization; inhibition, % at 8.3 µM; 460 compounds, 3% hits;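 active = inhibition above the cutoff, the mean of compounds lying between the control bounds plus 3 SD of those compounds, cut at about 17% in these data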;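 note: 0% = median of compound sample wells and 100% = excess unlabeled Aha-Tn7 peptide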
The depositor's hits bear a star; nt = no result given.

SMILES	PolyA inh	SKN-1 block	DAGLB inh	DDE Tn7 FP inh	Tn6 DDE FP	MT1-MMP act inh	DDE Tn7 confirm	DDE Tn7 FP ctr
O=C(c1cccc(C(F)(F)F)c1)N1CC[C@H]2[C@H](CCCN2Cc2ccccc2)C1	nt	nt	nt	4	0	nt	nt	nt
Fc1cccc(CCN2C(=S)NC[C@@H]2Cc2ccccc2)c1	15	23	-7	15*	2	-1	4	1
Nc1c(C(=O)Nc2ccc(Br)cc2)sc2nc(-c3ccco3)ccc12	3	12	16	-13	0	-26	nt	nt
COc1ccc2c(c1)C[C@@H]1CC(C)(C)CN1S2(=O)=O	nt	nt	nt	-5	4	nt	nt	nt
CCOC(=O)CCC(=O)NCc1ccc2c(c1)cc(C)n2C	15	67	0	4	12	22	nt	nt
CC(C)(C)c1ccc(-c2nnc3n2N=C(c2ccc4ccccc4c2)CS3)cc1	nt	nt	nt	-2	-14	nt	nt	nt
COc1ccc(C2C(C(=O)N3CCN(c4ccccc4C)CC3)CC(=O)N2c2ccc(OC)cc2)cc1 (centres undefined)	nt	nt	nt	-2	-5	nt	nt	nt
CCn1c(SCc2ccccc2Cl)nnc1-c1ccccc1OC	nt	nt	nt	5	0	nt	nt	nt
Cc1ccccc1NC(=O)COc1coc(CN2CCCc3ccccc32)cc1=O	-14	1	-3	15*	2	-14	1	-4
O=C(c1ccccc1)n1ccc2ccc(-c3ccc4ccn(C(=O)c5ccccc5)c4c3)cc21	nt	nt	nt	-3	-2	nt	nt	nt
N/C(=N\OC(=O)Cc1cccs1)c1ccccc1	1	12	0	3	-6	-5	nt	nt
CC(=O)Nc1cc(-c2ccccc2N(C)C)cn2c(-c3ccc(S(C)(=O)=O)cc3)cnc12	nt	-3	nt	26*	4	-102	-5	-5
CCN(CC)CCCNc1ccc2ncn3c4ccc(O)cc4c(=O)c1c23	nt	-48	-45	40*	4	-112	13	-4
Cc1ccc(CSc2nnc3ccc(-c4ccncc4)nn23)cc1	14	-1	-4	14*	2	-8	0	-1
COc1ccc(NC(=S)N2CCN(Cc3ccccc3)CC2)c(OC)c1	2	6	-2	15*	-3	0	4	6
N/C(=N\OC(=O)COc1ccc(Cl)cc1Br)c1cccnc1	-13	4	-10	8	-8	-1	nt	nt
O=C1N2Cc3ccccc3C2CS(=O)(=O)N1CCc1ccccc1 (centres undefined)	nt	nt	nt	-4	2	nt	nt	nt
CCCN(C(=O)COC(=O)COc1c(C)cccc1C)c1c(N)n(Cc2ccccc2)c(=O)[nH]c1=O	6	13	1	14*	-7	3	0	-3
Cc1ccc(C(C(=O)NCC2CCCO2)N(Cc2ccccc2F)C(=O)Cn2nnc(-c3cccs3)n2)cc1 (centres undefined)	4	24	2	19*	1	-4	10	6
Oc1cccc(Nc2ccccc2)c1	nt	-10	2	14*	2	2	7	4
CCOc1ccc(C(C)=O)cc1CSc1nnc(-c2ccoc2C)n1N	-9	-2	3	16*	11	10	9	1
CCN(C)C(=O)CNc1nnnn1-c1ccccc1	nt	nt	nt	-2	-10	nt	nt	nt
NS(=O)(=O)c1ccc(NC(=O)CSc2ncnc3ccccc23)cc1	19	6	-1	14*	6	-6	1	3
COc1ccccc1NC(=O)NNC(=O)c1ccc2c(c1)NC(=O)C(C)(C)O2	2	-7	-4	-6	-13	nt	nt	nt
Cc1ccc(OCCC(=O)OCC(=O)N2CCN(S(=O)(=O)c3ccc(Cl)cc3)CC2)cc1	-7	-1	3	15*	0	-2	-4	-6
SMILES	PolyA inh	SKN-1 block	DAGLB inh	DDE Tn7 FP inh	Tn6 DDE FP	MT1-MMP act inh	DDE Tn7 confirm	DDE Tn7 FP ctr
O=C(NC1CCCC1)c1cnn2c(C(F)(F)F)cc(-c3ccco3)nc12	-20	21	-2	-8	-10	-7	nt	nt
N#CC1=C(N)C(C#N)(C#N)[C@H](c2c(F)cccc2F)[C@H]2CC3(CC=C12)OCCO3	-3	-19	-8	16*	-1	-135	-2	-10
CCOC(=O)c1oc2cccc(O)c2c1CN(Cc1ccccc1)C(C)=O	-12	-1	0	14*	8	-6	7	-1
O=C(NCc1cccs1)C1CCN(S(=O)(=O)c2cccc3ccccc23)CC1	nt	nt	nt	7	3	nt	nt	nt
Cc1ccc2c(c1)[C@H]1[C@H](CO2)[C@H](c2ccccc2)[C@]2(C)C(=O)N(Cc3ccc(F)cc3)CC(=O)N12	nt	5	-16	27*	-6	-89	14*	11
COc1ccc2[nH]c(=O)c(CN(C)C(=O)c3ccncc3)cc2c1	12	-4	1	15*	-1	-6	-2	-4
O=C(CC1CCCC1)N1CC[C@H]2[C@H](CCCN2Cc2cc(F)cc(F)c2)C1	nt	nt	nt	3	-1	nt	nt	nt
COc1ccc(N2C(=O)CSC2c2cccc(OC)c2OC)cc1 (centres undefined)	30	3	-2	14*	-4	-1	-2	-9
C/C=C(/C)C(=O)Nc1cccc(C2=NOC3(C2)C[C@@H](C(N)=O)N(C(=O)CC)C3)c1 (some centres undefined)	-20	16	-2	0	7	2	nt	nt
O=C(c1oc2ccccc2c1N1CCCCC1)N1CCCCC1	-8	-1	1	15*	6	-5	-6	-10
CCC(CC)C(=O)c1c[nH]c(C(=O)NCc2ccccc2)c1	-4	16	3	14*	-1	-1	0	-2
